The values that follow come from paper PMC6889097 (Virologica Sinica, 2019).

Series [1] has as its system CCL2. Nature of the series: cells. Format: cell-based, human. The conditions noted are these: for IC50: Homo sapiens.
Series [2] relates to A/PuertoRico/8/1934 (H1N1) influenza virus. Nature of the series: microbe, parasite or virus in culture. Format: cell-based, influenza virus A/PuertoRico/8/1934 (H1N1).
Series [3] concerns CXCL10. Nature of the series: cells. The format is cell-based, human. The conditions noted are these: for IC50: Homo sapiens, U-937, read-out: IC50 CXCL10.
Series [4] is described as follows: Cell viability. The format is cell-based, human. Conditions: human; for CC50: U937 cells; for CC50 at 48 h: uninfected U937 cells. In outline:
(§1)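 Uninfected U937 cells, 40,000/well (1 × 10^6 cells/mL) in RPMI 1640 + 10% FBS, were incubated with serially diluted test compound in 384-well plates for 48 h at 37 ℃/5% CO2. After the plates were spun at 500 ×g for 3 min, supernatant was replaced with medium containing 20% MTS reagent for 1 h at 37 ℃. OD490 was read against reference OD630, and CC50 was derived.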

In series [5] the test system is lethal influenza virus infection. Conditions: mouse, cited from earlier work.
In series [6] the test system is U937 cells. In words: Cell viability. The format is cell-based, human. Conditions: 50% cytotoxic concentration, MTS assay, U937 cells; validation panel (Table 2). In outline:
as §1

[7] abbreviates: Influenza A virus, H1N1, U-937, read-out: IC50 NA.

Read-outs that look alike come from different tables or passages of the source. Marks after values point to notes of the source that are not given here. A value given as a limit tells only on which side of the number the result lay.

As to `CC[C@@H]1/C=C(\C)C[C@H](C)C[C@H](OC)[C@H]2O[C@@](O)(C(=O)C(=O)N3CCCC[C@H]3C(=O)O[C@H](/C(C)=C/[C@@H]3CC[C@@H](O)[C@H](OC)C3)[C@H](C)[C@@H](O)CC1=O)[C@H](C)C[C@@H]2OC` [Ascomycin, ascomycin], the IC50 in series [1] (U-937, read-out: IC50 CCL2) is 8.1 µM; in series [2] (setting [7]) it was 21.3 µM; in series [3] it was 9.9 µM. The “antiviral effect in the U937 cell model (result in words)” value (“antiviral effect in the U937 cell model” for short) in series [2] is on record as “antiviral effects”. Further, the CC50 in series [4] is 62 µM. For the same compound, in series [5], the “In vivo: the protective effect of mice from lethal influenza infection” value (“In vivo: the protective effect of mice” below) was “+”.

Compound `Cc1nc(Nc2ncc(C(=O)Nc3c(C)cccc3Cl)s2)cc(N2CCN(CCO)CC2)n1` [Dasatinib] returned a CC50 at 48 h in series [4] greater than 90 µM.

As for `Cc1ccc(-c2ncc(Cl)cc2-c2ccc(S(C)(=O)=O)cc2)cn1` [Etoricoxib, etoricoxib], in series [1], the “IC50 CCL2” value is “– (key: –: lower than 50% inhibition or not effective)” and the “effect on the production of CCL2 in U937 cell model (result in words)” value was “no inhibitory effect”. For the same compound, in series [2], the “IC50 NA” value is “– (key: –: lower than 50% inhibition or not effective)”. Moreover, in series [3], the “IC50 CXCL10” value was “– (key: –: lower than 50% inhibition or not effective)” and the “effect on the production of CXCL10 in U937 cell model (result in words)” value is reported as “no inhibitory effect”. The CC50 in series [4] was greater than 50 µM. In addition, the “reported effect on survival rate of influenza-infected mice” value (from here on “reported effect on survival rate”) in series [5] (in vivo) was “no improvement on the survival rate”. In addition, the “In vivo: the protective effect of mice” value in series [5] is recorded as “±^j”.

As to `CC(C)n1c(/C=C/C(O)CC(O)CC(=O)O)c(-c2ccc(F)cc2)c2ccccc21` (stereo not shown) [Fluvastatin], in series [4], the CC50 at 48 h is greater than 90 µM.

On to `C=CC(=O)N1CCC[C@@H](n2nc(-c3ccc(Oc4ccccc4)cc3)c3c(N)ncnc32)C1` [Ibrutinib, ibrutinib], for which the IC50 in series [1] (U-937, read-out: IC50 CCL2) was 0.62 µM. In addition, the “IC50 NA” value in series [2] is on record as “–^h (key: –: lower than 50% inhibition or not effective)”. In addition, the IC50 in series [3] was determined as 0.96 µM. For the same compound, the CC50 in series [4] came out at 26.5 µM. Also, in series [5] (in vivo), the “reported effect on survival rate” value was “improve the survival rate and pathology”; the “reported protection of mice from lethal influenza infection” value is “protect mice from lethal influenza infection”. For the same compound, the “In vivo: the protective effect of mice” value in series [5] is recorded as “+^i”.

As for `CC(C)Cc1ccc(C(C)C(=O)O)cc1` (stereo not shown) [Ibuprofen, ibuprofen], in series [1], the “IC50 CCL2” value is “– (key: –: lower than 50% inhibition or not effective)” and the “effect on the production of CCL2 in U937 cell model (result in words)” value is listed as “no inhibitory effect”. Also, the “IC50 NA” value in series [2] is on record as “– (key: –: lower than 50% inhibition or not effective)”. Besides, in series [3], the “IC50 CXCL10” value was “– (key: –: lower than 50% inhibition or not effective)” and the “effect on the production of CXCL10 in U937 cell model (result in words)” value is “no inhibitory effect”. For the same compound, in series [4], the CC50 was greater than 50 µM.

As to `C[C@H]1COc2c(N3CCN(C)CC3)c(F)cc3c(=O)c(C(=O)O)cn1c23` [Levofloxacin], in series [1] (U-937, 48 h, read-out: IC50 CCL2), the half-inhibitory concentration (IC50) was no more than 10 µM. In series [4], this compound yielded a CC50 at 48 h greater than 90 µM. Also, the “reported survival rate in mice infected with the H1N1 PR8 virus” value in series [5] (in vivo) was “increased the survival rate”.

`CCOC(=O)C1=C[C@@H](OC(CC)CC)[C@H](NC(C)=O)[C@@H](N)C1` [Oseltamivir]: the “IC50 CCL2” value in series [1] was “– (key: –: lower than 50% inhibition or not effective)”. Besides, in series [2], the “antiviral effect in the U937 cell model” value is listed as “antiviral effects”. Besides, the IC50 in series [2] (read-out: IC50 NA) worked out at 0.58 µM. In addition, the “IC50 CXCL10” value in series [3] is “– (key: –: lower than 50% inhibition or not effective)”. The compound also returned a CC50 in series [6] greater than 100 µM. Besides, in series [5], the “In vivo: the protective effect of mice” value is reported as “+”.

`CC(C)Oc1ccc(-c2nc(-c3cccc4c3CC[C@@H]4NCCO)no2)cc1C#N` [Ozanimod, ozanimod]: the IC50 in series [1] (U-937, read-out: IC50 CCL2) was determined as 7.7 µM; in series [3], 10.7 µM. Moreover, in series [2], the “IC50 NA” value is reported as “– (key: –: lower than 50% inhibition or not effective)”. In series [4], this compound returned a CC50 of 26 µM. Also, the “reported effect on survival rate” value in series [5] (in vivo) was “improve the survival rate and pathology”. Moreover, the “In vivo: the protective effect of mice” value in series [5] was “+”.

In series [4], `O=C(O)C[C@H](O)C[C@H](O)/C=C/c1c(C2CC2)nc2ccccc2c1-c1ccc(F)cc1` [Pitavastatin] displayed a half-maximal cytotoxic concentration (CC50) at 48 h greater than 90 µM.

On to `CNCCCC1c2ccccc2C=Cc2ccccc21` [Protriptyline], for which, in series [4], the CC50 at 48 h was greater than 90 µM.

Turning to `NC(=O)c1ncn([C@@H]2O[C@H](CO)[C@@H](O)[C@H]2O)n1` [Ribavirin], the “IC50 CCL2” value in series [1] is “– (key: –: lower than 50% inhibition or not effective)”. In addition, in series [2], the “antiviral effect in the U937 cell model” value is “antiviral effects”. Moreover, the IC50 in series [2] (setting [7]) was 26.2 µM. The “IC50 CXCL10” value in series [3] is recorded as “– (key: –: lower than 50% inhibition or not effective)”. Besides, the CC50 in series [4] was greater than 160 µM.

With `CN(CCOc1ccc(CC2SC(=O)NC2=O)cc1)c1ccccn1` (stereo not shown) [Rosiglitazone, rosiglitazone], the “IC50 CCL2” value in series [1] is recorded as “– (key: –: lower than 50% inhibition or not effective)”. Besides, the “IC50 NA” value in series [2] was “– (key: –: lower than 50% inhibition or not effective)”. In addition, the “IC50 CXCL10” value in series [3] is recorded as “– (key: –: lower than 50% inhibition or not effective)”. This compound also gave a CC50 in series [4] greater than 100 µM. Further, the “reported effect on survival rate” value in series [5] (in vivo) is “improve the survival rate and pathology”. In addition, the “In vivo: the protective effect of mice” value in series [5] is “+”.

As to `CCC(C)(C)C(=O)O[C@H]1C[C@@H](C)C=C2C=C[C@H](C)[C@H](CC[C@@H]3C[C@@H](O)CC(=O)O3)[C@H]21` [Simvastatin], the midpoint of cytotoxicity in series [4], the CC50 at 48 h, lay at 66.8 µM.

Regarding `CCOC(=O)N[C@@H]1CC[C@@H]2[C@@H](C1)C[C@H]1C(=O)O[C@H](C)[C@H]1[C@H]2/C=C/c1ccc(-c2cccc(F)c2)cn1` [Vorapaxar, vorapaxar], the concentration for half-maximal inhibition (IC50) came out at 5.2 µM in series [1] (U-937, read-out: IC50 CCL2) and 13.3 µM in series [3]. Moreover, in series [2], the “IC50 NA” value is “– (key: –: lower than 50% inhibition or not effective)”. This compound showed a CC50 in series [4] greater than 80 µM. The “reported effect on survival rate” value in series [5] (in vivo) was “improve the survival rate and pathology”. For the same compound, in series [5], the “In vivo: the protective effect of mice” value is “+”.

In general, IC50 refers to the midpoint of a concentration-inhibition curve. One may read the CC50 as the concentration giving 50% cytotoxicity.
